Assays:
P388/S [1] = test: In vitro relative vinblastin uptake into P388/s (murine leukemia) cells following 10 uM treatment.; type: functional, Mus musculus
Method in brief: (§1)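 10^6 P388/S or P388/ADR cells in 1 mL of 20 mM Hepes-buffered medium, pH 7.4. They are incubated with 4.6 kBq [3H]vinblastine with or without 10 μM compound (DMSO final 1%) at 37 °C for 30 min. Cells are then chilled, pelleted at 2 °C and washed twice in cold PBS. They are solubilized in NaOH and counted. The value is uptake relative to untreated cells.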

P388/ADR [2] = test: In vitro relative vinblastin uptake into P388/ADR (murine leukemia/multidrug resistant) cells following 10 uM treatment.; type: functional, Mus musculus; method in brief: as §1
Mus musculus [3] = test: Evaluation of Survival of mice upon oral administration on days 1-4 and 6-8 at a concentration of 40 mg/kg; type: functional
Method in brief: (§2)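 Female CD2F1 mice, 5 per group, were inoculated i.p. with 1.0 × 10^6 P388/ADR cells on day 0. VBL was given by i.p. injection and/or the test agent orally on days 1-4 and 6-8. Read-out was survival days (average ± SD) and ILS (%) against the untreated group, with P < 0.05 by Student's t-test or a two-sample test with Welch's correction.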

Mus musculus [4] = test: Evaluation of ILS percentage of mice upon oral administration on days 1-4 and 6-8 at a concentration of 40 mg/kg; type: functional; method in brief: as §2
P388/ADR [5] = test: Evaluation of inhibitory activity against multidrug resistant P388 cells (P388/ADR) cells; type: functional, cell-based, Mus musculus
Method in brief: (§3)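 P388/S and P388/ADR murine leukemia cells are maintained by weekly intraperitoneal passage in female CDF1 mice. For the assay they are seeded at 10^5 cells/mL in RPMI-1640 with 10% FCS, 20 μM β-mercaptoethanol and 100 μg/mL kanamycin. Vinblastine is given with or without modulator (0–5.0 μM; DMSO final 0.25%) for 48 h. Growth is read by MTT and vinblastine IC50 is reported.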

P388/S [6] = test: (§4) Evaluation of inhibitory activity against drug sensitive P388 cells (P388/S) cells; type: functional, cell-based; conditions: Mus musculus; method in brief: as §3
Mus musculus [7] = test: In vivo evaluation for the inhibitory activity against drug sensitive P388 cells (P388/S) cells bearing mice at a concentration of 0.2 mg/kg
Mus musculus [8] = test: Evaluation of ILS percentage of mice upon intraperitoneal injection of VBL at a concentration of 0.2 mg/kg; type: functional; conditions: ip; method in brief: as §2
Mus musculus [9] = test: Evaluation of Survival of mice upon intraperitoneal injection of VBL at a concentration of 0.2 mg/kg; type: functional; conditions: ip; method in brief: as §2
Mus musculus [10] = test: In vivo evaluation for the inhibitory activity against drug sensitive P388 cells (P388/S) cells bearing mice at dose 0.2 mg/kg; type: functional
Method in brief: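 Mice were implanted with 1 × 10^6 P388/S cells on day 0 and given VBL by i.p. injection on days 1-4 and 6-8. Survival days (average ± SD) and ILS (%) were compared with the untreated group, with P < 0.05 by Student's t-test or Welch-corrected two-sample test.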

P388/S [11] = test: as §4; type: functional, cell-based, Mus musculus; method in brief: as §3

Compound	Relative uptake (P388/S [1])	Relative uptake (P388/ADR [2])	other results
COc1ccc(CN2CCN(Cc3ccc(OC)c(OC)c3)C(SC)=NC2=O)cc1OC	1.04	1.14	–
CSC1=NC(=S)N(Cc2ccccc2)CCN1Cc1ccccc1	1.19	3.44	–
CSC1=NC(=O)N(Cc2ccc(Cl)cc2)CCN1Cc1ccc(Cl)cc1	1.28	6.87	Survival days (Mus musculus [3]): 10; ILS at 40 mg/kg (Mus musculus [4]): 4.2%
O=C1NC(=O)N(Cc2ccc(Cl)cc2)CCN1Cc1ccc(Cl)cc1	1.22	3.44	–
O=C1NC(=O)N(Cc2cccc(Cl)c2)CCN1Cc1cccc(Cl)c1	1.2	1.05	–
O=C1NC(=O)N(Cc2ccccc2)CCN1Cc1ccccc1	1.09	1.41	–
S=C1NC(=S)N(Cc2cccc(Cl)c2)CCN1Cc1cccc(Cl)c1	1.34	5.34	–
O=C1NC(=S)N(Cc2ccc(Cl)cc2)CCN1Cc1ccc(Cl)cc1	1.3	5.35	–
COc1ccc(CN2CCN(Cc3ccc(OC)c(OC)c3)C(=S)NC2=O)cc1OC	1.14	2.36	–
O=C1NC(=S)N(Cc2ccccc2)CCN1Cc1ccccc1	1.2	2.11	–
COc1cccc2c1C(=O)c1c(O)c3c(c(O)c1C2=O)C[C@@](O)(C(=O)CO)C[C@@H]3O[C@H]1C[C@H](N)[C@H](O)[C@H](C)O1 [DOXORUBICIN]	–	–	IC50 (P388/ADR [5]; Mus musculus, P388/ADR): 360 nM; IC50 (P388/S [6]): 19 nM
CO[C@@]12[C@H](COC(N)=O)C3=C(C(=O)C(C)=C(N)C3=O)N1C[C@@H]1N[C@@H]12 [MITOMYCIN]	–	–	IC50 (P388/ADR [5]; Mus musculus, P388/ADR): 535 nM; IC50 (P388/S [6]): 48 nM
COc1ccc(CCN(C)CCCC(C#N)(c2ccc(OC)c(OC)c2)C(C)C)cc1OC (centres undefined) [VERAPAMIL]	1.02	5.7	–
CC[C@]1(O)C[C@@H]2CN(CCc3c([nH]c4ccccc34)[C@@](C(=O)OC)(c3cc4c(cc3OC)N(C)[C@H]3[C@@](O)(C(=O)OC)[C@H](OC(C)=O)[C@]5(CC)C=CCN6CC[C@]43[C@@H]65)C2)C1 [VINBLASTINE]	–	–	Survival days (Mus musculus [7]): 15.5; ILS at 0.2 mg/kg (Mus musculus [8]): 89%; ILS at 0.2 mg/kg (Mus musculus [9]): 14.6%; Survival days (Mus musculus [10]): 15.5
CISPLATIN	–	–	IC50 (P388/ADR [5]; p388/adr): 61 nM; IC50 (P388/S [11]): 48 nM

Reference: ChEMBL document CHEMBL1128222, “Novel inhibitors for multidrug resistance: 1,3,5-triazacycloheptanes” (J Med Chem, 1995)
